Values belong to the compound of their own block, whether it stands above or below them.
How the values were obtained:
[1] = target: T1, Rhodopsin kinase GRK1 (Homo sapiens) (UniProt Q15835); test: Inhibition of human recombinant RHOK at 500 nM related to control ULK1
T1 sequence (whole entry): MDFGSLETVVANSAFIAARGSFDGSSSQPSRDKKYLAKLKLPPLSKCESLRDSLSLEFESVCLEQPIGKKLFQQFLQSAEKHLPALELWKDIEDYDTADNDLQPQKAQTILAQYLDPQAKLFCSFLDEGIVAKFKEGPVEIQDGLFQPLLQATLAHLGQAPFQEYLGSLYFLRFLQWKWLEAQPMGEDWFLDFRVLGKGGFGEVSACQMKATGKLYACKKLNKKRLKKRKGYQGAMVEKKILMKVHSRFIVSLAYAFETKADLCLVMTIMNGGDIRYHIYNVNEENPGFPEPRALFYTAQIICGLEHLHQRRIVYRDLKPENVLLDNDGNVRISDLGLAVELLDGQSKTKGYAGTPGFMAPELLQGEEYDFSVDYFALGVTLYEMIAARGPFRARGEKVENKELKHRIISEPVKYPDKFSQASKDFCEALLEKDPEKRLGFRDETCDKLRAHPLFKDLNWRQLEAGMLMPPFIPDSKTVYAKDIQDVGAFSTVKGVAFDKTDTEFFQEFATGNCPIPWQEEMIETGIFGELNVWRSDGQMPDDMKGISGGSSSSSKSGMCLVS

[2] = target: RAC-alpha serine/threonine-protein kinase (Homo sapiens) (UniProt P31749); test: Inhibition of human recombinant AKT1 at 500 nM in presence of ATP by radiometric assay relative to control
Chain of RAC-alpha serine/threonine-protein kinase (Homo sapiens) (P31749 whole entry): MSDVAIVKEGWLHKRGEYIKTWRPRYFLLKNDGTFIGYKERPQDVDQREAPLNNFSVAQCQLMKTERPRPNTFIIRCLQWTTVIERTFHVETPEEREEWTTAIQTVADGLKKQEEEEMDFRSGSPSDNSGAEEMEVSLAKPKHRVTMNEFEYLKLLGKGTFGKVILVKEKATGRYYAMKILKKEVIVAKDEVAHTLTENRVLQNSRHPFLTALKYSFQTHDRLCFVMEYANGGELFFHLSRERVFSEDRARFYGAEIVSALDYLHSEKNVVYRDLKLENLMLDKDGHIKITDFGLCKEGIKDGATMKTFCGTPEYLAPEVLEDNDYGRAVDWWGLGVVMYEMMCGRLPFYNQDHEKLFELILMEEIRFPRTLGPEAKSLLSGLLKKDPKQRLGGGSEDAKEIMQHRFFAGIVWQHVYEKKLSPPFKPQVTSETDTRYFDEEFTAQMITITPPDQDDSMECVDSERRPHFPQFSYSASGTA
In short: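 Panel of 327 recombinant human kinases in radiometric activity assays, each screened in duplicate at a single inhibitor concentration; percent activity remaining relative to vehicle control, percent inhibition taken as 100 minus activity remaining.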

[3] = target: Transcription initiation factor TFIID subunit 1-like (Homo sapiens) (UniProt Q8IZX4); test: Inhibition of human recombinant TAF1L at 500 nM in presence of ATP by radiometric assay relative to control
Chain of Transcription initiation factor TFIID subunit 1-like (Homo sapiens) (Q8IZX4 whole entry): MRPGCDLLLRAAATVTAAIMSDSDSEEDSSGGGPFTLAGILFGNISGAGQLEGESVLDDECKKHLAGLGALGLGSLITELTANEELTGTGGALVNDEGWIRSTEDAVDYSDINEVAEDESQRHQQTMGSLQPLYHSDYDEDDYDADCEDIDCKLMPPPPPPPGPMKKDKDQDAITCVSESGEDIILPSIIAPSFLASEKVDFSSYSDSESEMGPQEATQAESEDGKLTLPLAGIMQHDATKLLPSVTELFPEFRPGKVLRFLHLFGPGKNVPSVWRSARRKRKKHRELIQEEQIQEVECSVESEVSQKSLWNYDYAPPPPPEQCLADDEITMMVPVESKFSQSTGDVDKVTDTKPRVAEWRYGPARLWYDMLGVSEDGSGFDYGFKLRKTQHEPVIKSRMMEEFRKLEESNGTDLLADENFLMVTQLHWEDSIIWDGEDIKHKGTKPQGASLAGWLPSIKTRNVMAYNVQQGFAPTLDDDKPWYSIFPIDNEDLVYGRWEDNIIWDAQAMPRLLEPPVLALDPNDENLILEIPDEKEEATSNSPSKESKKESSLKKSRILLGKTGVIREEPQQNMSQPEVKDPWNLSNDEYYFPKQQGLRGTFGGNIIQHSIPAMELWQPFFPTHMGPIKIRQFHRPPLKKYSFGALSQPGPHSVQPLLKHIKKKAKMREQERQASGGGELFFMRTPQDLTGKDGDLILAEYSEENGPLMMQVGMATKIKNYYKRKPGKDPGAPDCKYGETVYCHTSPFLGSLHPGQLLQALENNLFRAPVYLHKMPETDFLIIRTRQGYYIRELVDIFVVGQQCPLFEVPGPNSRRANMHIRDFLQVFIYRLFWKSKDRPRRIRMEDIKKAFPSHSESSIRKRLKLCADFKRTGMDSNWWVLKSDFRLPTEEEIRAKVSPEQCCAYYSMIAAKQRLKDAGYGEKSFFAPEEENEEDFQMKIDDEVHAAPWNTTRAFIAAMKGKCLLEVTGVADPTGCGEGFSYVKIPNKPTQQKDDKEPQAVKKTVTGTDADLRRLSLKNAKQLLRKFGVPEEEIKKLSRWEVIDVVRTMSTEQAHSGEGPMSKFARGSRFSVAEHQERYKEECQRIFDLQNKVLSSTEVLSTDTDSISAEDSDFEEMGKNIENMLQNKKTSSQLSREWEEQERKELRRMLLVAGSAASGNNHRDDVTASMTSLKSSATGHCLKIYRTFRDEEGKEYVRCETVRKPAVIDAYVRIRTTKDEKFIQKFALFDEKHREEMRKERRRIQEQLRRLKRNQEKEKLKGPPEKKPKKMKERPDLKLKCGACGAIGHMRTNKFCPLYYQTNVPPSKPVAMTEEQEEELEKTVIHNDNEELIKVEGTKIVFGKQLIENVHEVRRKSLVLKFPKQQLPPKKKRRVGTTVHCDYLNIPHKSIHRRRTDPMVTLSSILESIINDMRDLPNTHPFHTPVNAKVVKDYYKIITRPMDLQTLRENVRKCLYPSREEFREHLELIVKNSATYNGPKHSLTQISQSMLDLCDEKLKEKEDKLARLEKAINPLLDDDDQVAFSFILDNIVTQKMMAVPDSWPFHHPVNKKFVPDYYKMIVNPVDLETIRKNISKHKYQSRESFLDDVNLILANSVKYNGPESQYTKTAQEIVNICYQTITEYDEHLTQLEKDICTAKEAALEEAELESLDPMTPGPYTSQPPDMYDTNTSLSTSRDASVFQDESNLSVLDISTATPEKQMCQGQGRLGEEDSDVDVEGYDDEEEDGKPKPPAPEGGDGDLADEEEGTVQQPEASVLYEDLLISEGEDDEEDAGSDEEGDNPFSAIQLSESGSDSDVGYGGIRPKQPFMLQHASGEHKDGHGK

[4] = target: Cyclin-dependent kinase 6 (Homo sapiens) (UniProt Q00534); test: Inhibition of human recombinant CDK6 at 500 nM in presence of ATP by radiometric assay relative to control
Chain of Cyclin-dependent kinase 6 (Homo sapiens) (Q00534 whole entry): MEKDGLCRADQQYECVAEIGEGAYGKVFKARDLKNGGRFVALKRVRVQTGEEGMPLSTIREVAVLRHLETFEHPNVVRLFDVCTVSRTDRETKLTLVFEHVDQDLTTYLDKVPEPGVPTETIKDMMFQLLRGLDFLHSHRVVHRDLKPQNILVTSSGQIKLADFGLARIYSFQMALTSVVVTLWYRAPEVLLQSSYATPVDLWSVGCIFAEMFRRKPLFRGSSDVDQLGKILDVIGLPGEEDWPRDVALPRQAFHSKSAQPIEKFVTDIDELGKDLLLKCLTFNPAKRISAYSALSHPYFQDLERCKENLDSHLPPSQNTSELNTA

[5] = target: BDNF/NT-3 growth factors receptor (Homo sapiens) (UniProt Q16620); test: Inhibition of human recombinant TRKB at 15 nM in presence of ATP by radiometric assay relative to control
[6] = target: Serine/threonine-protein kinase PRP4 homolog (Homo sapiens) (UniProt Q13523); test: Inhibition of human recombinant PRP4 at 15 nM in presence of ATP by radiometric assay relative to control
[7] = target: Aurora kinase B (Homo sapiens) (UniProt Q96GD4); test: Inhibition of human recombinant AurB at 40 nM in presence of ATP by radiometric assay relative to control
Chain of Aurora kinase B (Homo sapiens) (Q96GD4 whole entry): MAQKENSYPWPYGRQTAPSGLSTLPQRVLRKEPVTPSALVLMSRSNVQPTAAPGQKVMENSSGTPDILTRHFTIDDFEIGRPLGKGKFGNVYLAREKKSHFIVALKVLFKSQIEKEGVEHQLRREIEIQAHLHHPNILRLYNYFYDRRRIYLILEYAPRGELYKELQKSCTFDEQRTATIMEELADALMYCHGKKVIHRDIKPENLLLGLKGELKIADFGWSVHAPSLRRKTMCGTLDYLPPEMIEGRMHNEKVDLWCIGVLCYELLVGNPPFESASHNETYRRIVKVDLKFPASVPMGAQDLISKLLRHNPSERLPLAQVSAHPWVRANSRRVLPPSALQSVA
In short: (§1)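 Part of a radiometric in vitro activity panel of 327 recombinant human kinases. Each kinase was tested in duplicate at one inhibitor concentration. Activity remaining was expressed as a percentage of the vehicle control, and percent inhibition was taken as 100 minus that value.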

[8] = target: Cyclin-dependent kinase 5 (Homo sapiens) (UniProt Q00535); test: Inhibition of human recombinant CDK5 at 40 nM related to control ULK1
Chain of Cyclin-dependent kinase 5 (Homo sapiens) (Q00535 whole entry, looked up): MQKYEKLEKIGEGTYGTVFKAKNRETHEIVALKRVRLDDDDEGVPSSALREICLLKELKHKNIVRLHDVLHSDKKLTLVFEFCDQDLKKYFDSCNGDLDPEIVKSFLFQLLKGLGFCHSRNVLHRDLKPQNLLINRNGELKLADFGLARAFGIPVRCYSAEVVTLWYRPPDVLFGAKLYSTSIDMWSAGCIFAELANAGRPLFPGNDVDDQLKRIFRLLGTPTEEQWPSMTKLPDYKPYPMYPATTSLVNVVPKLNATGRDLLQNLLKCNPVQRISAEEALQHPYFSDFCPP

[9] = target: T2, Serine/threonine-protein kinase ULK3 (Homo sapiens) (UniProt Q6PHR2); test: Inhibition of human recombinant ULK3 at 40 nM in presence of ATP by radiometric assay relative to control
T2 sequence (whole entry): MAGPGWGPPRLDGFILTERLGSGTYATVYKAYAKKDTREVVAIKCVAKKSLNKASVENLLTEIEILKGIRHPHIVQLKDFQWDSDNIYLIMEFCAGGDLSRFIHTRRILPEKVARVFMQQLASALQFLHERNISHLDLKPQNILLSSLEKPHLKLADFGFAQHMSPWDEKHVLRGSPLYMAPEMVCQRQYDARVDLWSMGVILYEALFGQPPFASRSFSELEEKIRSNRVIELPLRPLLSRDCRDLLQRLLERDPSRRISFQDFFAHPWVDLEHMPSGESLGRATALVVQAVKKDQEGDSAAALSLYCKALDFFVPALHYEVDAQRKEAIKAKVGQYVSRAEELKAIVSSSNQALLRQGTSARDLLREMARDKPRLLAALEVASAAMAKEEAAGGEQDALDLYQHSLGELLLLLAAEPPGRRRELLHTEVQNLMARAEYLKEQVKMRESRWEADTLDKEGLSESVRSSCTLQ

[10] = target: T3, Beta-adrenergic receptor kinase 1 (Homo sapiens) (UniProt P25098); test: Inhibition of human recombinant BARK1 at 40 nM in presence of ATP by radiometric assay relative to control; in short: as §1
T3 sequence (whole entry): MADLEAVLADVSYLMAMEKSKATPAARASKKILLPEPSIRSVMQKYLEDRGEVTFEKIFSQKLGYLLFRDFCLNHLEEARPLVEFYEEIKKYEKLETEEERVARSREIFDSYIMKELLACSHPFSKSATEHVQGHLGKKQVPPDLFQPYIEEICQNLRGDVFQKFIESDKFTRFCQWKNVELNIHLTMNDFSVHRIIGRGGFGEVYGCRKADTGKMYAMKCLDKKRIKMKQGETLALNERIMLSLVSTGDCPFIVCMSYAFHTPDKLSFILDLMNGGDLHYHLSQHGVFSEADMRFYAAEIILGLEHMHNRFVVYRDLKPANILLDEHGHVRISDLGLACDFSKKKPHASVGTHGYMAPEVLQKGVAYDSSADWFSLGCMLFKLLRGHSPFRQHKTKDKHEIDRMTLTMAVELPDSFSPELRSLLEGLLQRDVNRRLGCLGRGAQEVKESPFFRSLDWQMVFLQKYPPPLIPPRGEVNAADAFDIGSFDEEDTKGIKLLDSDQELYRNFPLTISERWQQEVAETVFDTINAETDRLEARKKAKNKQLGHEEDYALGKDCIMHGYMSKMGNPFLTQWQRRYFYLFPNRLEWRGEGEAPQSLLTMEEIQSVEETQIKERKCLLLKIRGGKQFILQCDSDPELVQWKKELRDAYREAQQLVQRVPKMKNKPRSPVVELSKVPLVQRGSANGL

[11] = target: ALK tyrosine kinase receptor (Homo sapiens) (UniProt Q9UM73); test: Inhibition of human recombinant ALK at 40 nM related to control ULK1
Chain of ALK tyrosine kinase receptor (Homo sapiens) (Q9UM73 19-1620 limits assumed): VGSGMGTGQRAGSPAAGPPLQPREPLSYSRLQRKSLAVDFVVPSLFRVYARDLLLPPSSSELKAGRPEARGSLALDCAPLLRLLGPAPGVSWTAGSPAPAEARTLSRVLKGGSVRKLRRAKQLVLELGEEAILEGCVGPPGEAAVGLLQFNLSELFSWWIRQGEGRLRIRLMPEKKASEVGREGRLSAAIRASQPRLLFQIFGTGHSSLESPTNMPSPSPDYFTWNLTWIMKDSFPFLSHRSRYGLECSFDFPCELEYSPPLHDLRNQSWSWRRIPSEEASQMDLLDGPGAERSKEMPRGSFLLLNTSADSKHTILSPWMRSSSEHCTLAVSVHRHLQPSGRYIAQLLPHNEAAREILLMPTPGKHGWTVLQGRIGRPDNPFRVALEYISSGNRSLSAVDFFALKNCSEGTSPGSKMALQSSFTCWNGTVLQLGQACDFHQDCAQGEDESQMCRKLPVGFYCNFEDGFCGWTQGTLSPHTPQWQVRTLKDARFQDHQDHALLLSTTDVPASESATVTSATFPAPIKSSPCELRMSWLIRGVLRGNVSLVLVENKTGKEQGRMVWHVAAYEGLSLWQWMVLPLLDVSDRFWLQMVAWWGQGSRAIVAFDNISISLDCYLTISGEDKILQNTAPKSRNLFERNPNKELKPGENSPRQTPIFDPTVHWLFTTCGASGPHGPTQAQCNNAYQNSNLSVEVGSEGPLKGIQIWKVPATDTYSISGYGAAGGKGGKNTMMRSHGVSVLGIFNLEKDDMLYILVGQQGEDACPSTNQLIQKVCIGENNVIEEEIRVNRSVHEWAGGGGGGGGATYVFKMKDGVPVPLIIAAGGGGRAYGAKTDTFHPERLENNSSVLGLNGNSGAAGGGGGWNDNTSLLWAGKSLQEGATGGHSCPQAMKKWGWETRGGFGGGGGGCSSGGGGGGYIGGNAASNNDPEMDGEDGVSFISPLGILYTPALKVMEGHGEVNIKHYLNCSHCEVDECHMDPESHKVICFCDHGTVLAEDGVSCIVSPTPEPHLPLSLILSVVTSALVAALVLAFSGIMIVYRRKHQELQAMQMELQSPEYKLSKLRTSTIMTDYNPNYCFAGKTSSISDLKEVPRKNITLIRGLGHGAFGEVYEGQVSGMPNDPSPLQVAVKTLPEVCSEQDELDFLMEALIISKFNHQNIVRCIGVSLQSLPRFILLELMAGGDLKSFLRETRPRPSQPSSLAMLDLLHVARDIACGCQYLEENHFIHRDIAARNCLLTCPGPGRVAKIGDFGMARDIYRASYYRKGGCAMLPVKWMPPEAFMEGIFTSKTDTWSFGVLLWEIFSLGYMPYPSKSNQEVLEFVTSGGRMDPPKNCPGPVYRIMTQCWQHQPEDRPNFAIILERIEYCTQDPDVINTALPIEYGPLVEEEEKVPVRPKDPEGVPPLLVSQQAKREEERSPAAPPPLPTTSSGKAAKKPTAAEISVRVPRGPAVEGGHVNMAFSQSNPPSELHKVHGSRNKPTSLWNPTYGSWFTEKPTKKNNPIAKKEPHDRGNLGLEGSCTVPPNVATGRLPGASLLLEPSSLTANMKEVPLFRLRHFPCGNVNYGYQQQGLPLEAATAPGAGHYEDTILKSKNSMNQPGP
In short: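 Radiometric activity assays in a panel of 327 human recombinant kinases, each run in duplicate at one inhibitor concentration. Activity remaining is expressed as percent of vehicle control, and percent inhibition is calculated as 100% minus percent activity remaining.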

fold change (FC) [1]: 0
inhibition [2]: 0%
inhibition [3]: 0%
inhibition [4]: 0%
Compound: CNC(=O)c1ccccc1Oc1nc(Nc2cc(OC)c(OC)c(OC)c2)ncc1Br

inhibition [5]: 0%
inhibition [6]: 6%
Compound: CC(C)[C@H](NC(=O)c1cc(-c2cnn3cc(-c4ccc(OCCN5CCCCC5)cc4)cnc23)cs1)C(F)(F)F

inhibition [7]: 49%
fold change (FC) [8]: 0.64
inhibition [9]: 5%
inhibition [10]: 3%
fold change (FC) [11]: 0
Compound: O=C(N[C@@H](C1CC1)C(F)(F)F)c1cc(-c2cnn3cc(-c4ccc(F)cc4)cnc23)cs1
